# Shown are actives, neighbours in structure and some others; about 1.6% of the full set was active somewhere.
# MLLE-PAM2 inh: inhibitors of microRNA-mediated deadenylation, human PABP1 MLLE binding; 360,000 tested, 0.36% active; GST-MLLE / FITC-PAM2 fluorescence polarization; P11940; inhibition, % at 20 µM; in the data active means inhibition above about 35%, passing the limit was not always enough;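 further: plate controls were DMSO wells with GST-MLLE for no effect and wells lacking GST-MLLE protein for full effect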
# PABP polyA inh: PABP-poly(A) binding inhibition; PABP-poly(A) RNA binding, fluorescence polarization; calls only at 35 µM; 290,000 tested, 1% active; AID 2014;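 further: calls also rest on retests at 20 µM and on dose response follow-up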
# TCR-CD3 inh: blocks the human TCR-CD3 interaction; TAMRA-labeled TCR probe fluorescence, biochemical; inhibition, % at 9.4 µM; 360,000 tested, 0.37% active; AID 651800; in the data active means inhibition above about 19%;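 further: recombinant mutant TCR 2C K166C tagged with TAMRA read by polarization; 0% = receptor in buffer alone and 100% = receptor with positive control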
# RBBP9 inh: blocks human serine hydrolase RBBP9 | O75884 | recombinant RBBP9, FP-Rh probe fluorescence polarization | inhibition, % at 7.94 µM | 220,000 tested, 0.2% active | AID 1515;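 active means inhibition above the campaign mean of all tested compounds plus 3 SD, cut at about 14% in these data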;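 further: plate controls were DMSO wells with RBBP9 for no effect and wells lacking RBBP9 protein for full effect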
# Target sequence (O75884 whole entry, looked up): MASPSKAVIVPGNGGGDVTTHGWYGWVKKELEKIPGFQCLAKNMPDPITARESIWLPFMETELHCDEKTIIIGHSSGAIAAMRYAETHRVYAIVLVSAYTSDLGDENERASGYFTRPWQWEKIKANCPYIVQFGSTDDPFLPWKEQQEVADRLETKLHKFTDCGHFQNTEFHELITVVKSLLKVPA
#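 System: RBBP9 protein | Quantity: 2.5 µM RBBP9 dispensing solution, before mixing | Reagent: FP-Rh probe, 375 nM dispensing solution | Timing: Enzyme-compound preincubation 30 min, then probe labeling 45 min, 25 °C | Measured by: Fluorescence polarization | Read-out: % inhibition | Replication: One well per compound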
# eIF4H inh: inhibitors of RNA binding by human eIF4H. Q15056. AID 2012. eIF4H fluorescence polarization binding assay. inhibition, % at 35 µM. 290,000 tested, 0.94% active;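 further: calls also rest on retests at 20 µM and on dose response follow-up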
# Starred values were filed as active, the others as inactive; i = inactive; ? = inconclusive; · = no result given; + = active, no number; ! = a repeat was not active. Unless noted, how the calls were made is not given here.
SMILES,MLLE-PAM2 inh,PABP polyA inh,TCR-CD3 inh,RBBP9 inh,eIF4H inh
COc1ccc(C(=O)NC(=S)Nc2cccc(NC(=O)c3ccco3)c2)cc1[N+](=O)[O-],42*,i,0,5,8
O=C1NN(c2ccc(Cl)cc2)C(=O)/C1=C\c1ccc(-c2cccc(C(=O)O)c2)o1,-28,i,5,-5,79
O=C1C(Cl)=C(N2CCCCC2)C(=O)C(Cl)=C1c1cnc(N2CCCCC2)s1,48*,i,·,1,?
CC1CC(C)(C)NC(=O)O1 (stereo not given),9,i,3,-1,-5
O/N=C1/CCc2cccc3cccc1c23,19,+,-2,-1,62*
Cc1cc(NC(=O)CSc2nnc(COc3ccccc3)n2Cc2ccco2)no1,0,i,5,6,2
O=c1c2ccccc2c(C=NCc2ccccn2)c(O)n1-c1ccccc1,-13,+,-10,-8,90*
Cc1onc(-c2c(F)cccc2Cl)c1C(=O)Nc1c(C)n(C)n(-c2ccccc2)c1=O,10,i,-3,-5,-8
C=CCOC(=O)C1=C(C)OC(N)=C(C#N)C1c1ccoc1 (stereo not given),-20,i,3,1,102*
O=C(CN1C(=O)S/C(=C/C=C/c2ccccc2)C1=O)Nc1ccc(C(=O)O)cc1,11,i,3,-5,0
COC(=O)c1cc2c(c3c4ccccc4n(S(=O)(=O)c4cccc(C)c4)c13)C(=O)N(Cc1ccccc1OC)C2,·,·,-5,·,·
O=c1[nH]ncc(N/N=C\c2ccncc2)c1Cl,0,i,-3,-13,-9
Cc1oc(-c2ccc(F)cc2)cc1-c1nn2c(-c3ccoc3C)nnc2s1,-17,+,5,·,80*
COCCN(CCOC)C(=O)[C@H](CCc1ccccc1)NC(=O)[C@H]1O[C@@H](n2cnc3c(N)ncnc32)[C@H](O)[C@@H]1O,·,·,2,·,·
C[C@H]1CN(c2ccc(N3CCN(C(=O)OC(C)(C)C)C[C@@H]3C)cc2C#N)CCN1Cc1ccccc1,·,·,6,·,·
CC1=NOC(=O)/C1=C\c1ccc(-c2ccc(Cl)cc2Cl)o1,-1,i,1,-5,55*
CCC1S/C(=C(\C#N)C(=O)NCc2ccco2)N(c2ccc(Br)cc2)C1=O (stereo not given),3,+,2,-2,73*
COc1cc2c(cc1OC)C(c1ccccc1O)N(C1CC(=O)N(c3ccccc3)C1=O)CC2 (stereo not given),40*,i,-4,3,1
COc1ccccc1CNC(=O)COC(=O)c1cc(C)nc2ccccc12,7,·,-1,·,·
C=CCn1c(O)c(N=NC(=S)Nc2ccccc2F)c2cc(S(=O)(=O)N3CCOCC3)ccc21,42*,i,-3,0,0
Cc1ccc(-c2n[nH]c(=S)n2-c2ccccc2)cc1,-5,i,-4,-3,-3
Cc1nn(C)c(C(=O)NC(=S)Nc2ccc([N+](=O)[O-])cc2)c1Cl,40*,i,4,·,-7
N#C/C(=C\c1c[nH]c2ccccc12)c1nnc2n1CCCCC2,-7,i,3,-6,7
COc1ccc(CC(C)NCC(O)c2ccc(O)c(NC=O)c2)cc1 (stereo not given),14,·,27*!,·,·
Cc1cc(N2CCN(C(=O)OC(C)(C)C)C[C@H]2C)ccc1Br,·,·,7,·,·
SMILES,MLLE-PAM2 inh,PABP polyA inh,TCR-CD3 inh,RBBP9 inh,eIF4H inh
CN(C)c1ccc(C2Nc3cccc4cccc(c34)N2)cc1,-42,i,1,·,7
O=C(NC(=S)Nc1ccc(S(=O)(=O)N2CCCC2)cc1)C1CCC1,23,i,-3,-10,2
COC(=O)c1cc2c(c3c4ccccc4n(S(=O)(=O)c4cccc(C)c4)c13)C(=O)N(Cc1ccc(N(C)C)cc1)C2,·,·,-2,·,·
CCCCOCCCNC(=O)C[C@H]1C[C@@]2(C(=O)OC)C(=C[C@H](C(C)(C)C)O[C@@H]2C)N(CCC2=CCCCC2)C1=O,·,·,-1,·,·
COc1ccc2c(c1)[C@@]1(OCCC=C[C@H]1C)C(=O)N2CC1CC1,·,·,5,·,·
CN(C)c1cccc(NC2=CC(=[N+]3CCOCC3)CC(C)(C)C2)c1,-94,+,5,0,10
c1ccc(CN2CCCC3CC2c2ccccc23)cc1 (stereo not given),·,·,-4,·,·
F[B-](F)(F)COCc1ccccc1C#Cc1ccccc1,·,·,-3,·,·
Oc1nc(Nc2cccc(Cl)c2)sc1/C=C1\C=Nc2ccccc21,-22,i,-3,1,4
COc1nnc(-c2ccccc2)s1,39*,i,-1,-11,-5
COC(=O)C1=C(C)N(C)C(=NCc2cc(OC)c(OC)c(OC)c2)NC1c1cccc(F)c1 (stereo not given),·,·,2,·,·
CCNc1ccc(Br)cc(C(=O)/C=C/c2ccc3c(c2)OCO3)c1=O,-57,+,7,-10,78*
O=C1NC(=S)N/C1=C/c1cccn1-c1ccc([N+](=O)[O-])cc1,-6,+,1,0,84*
N#CC1=C(N)C2=C(N3CCCCC3)CCCC2C1(C#N)C#N (stereo not given),39*,+,·,4,110*
C/C(N)=C(/C#N)C(=O)CN1C(=O)NC(Cc2c[nH]c3ccccc23)C1=O (stereo not given),-3,i,8,·,57*
COC(=O)C1=C(C)N(C)C(=NCc2ccccc2C(F)(F)F)NC1c1cccc(F)c1 (stereo not given),·,·,3,·,·
NC(=O)CC(NC(=O)Cc1ccc(Cl)cc1)c1ccc(NCCCN2CCCC2=O)c([N+](=O)[O-])c1 (stereo not given),-7,i,1,·,69*
COC(=O)c1cc2c(c3c4cc(OC)ccc4n(S(=O)(=O)c4ccccc4)c13)C(=O)N(Cc1ccc(C(F)(F)F)cc1)C2,·,·,3,·,·
C/C(=N\NC(=O)COc1cccc(Cl)c1)c1ccc2c(c1)OCCO2,-8,i,2,-7,+
Cc1cc(Nc2cccc(C(F)(F)F)c2)cc(=O)n1-c1cccc(C(F)(F)F)c1,·,·,-3,·,·
CSc1nnc(N2C(=O)C(O)=C(C(=O)c3ccco3)C2c2ccccc2F)s1 (stereo not given),1,i,0,·,29
O=c1c2ccccc2n2c(-c3ccc(F)cc3)nnc2n1Cc1ccccc1,-15,+,0,-9,53*
O=C1SC(c2ccccc2)=N/C1=C/c1ccco1,1,+,-4,-1,50*
Cc1cccc(NC(=O)CC2Nc3cccc4cccc(c34)NC2=O)c1 (stereo not given),17,+,-1,5,113*
Cc1ccc(S(=O)(=O)NC2=C(N3CCN(c4ccccc4F)CC3)C(=O)c3ccccc3C2=O)cc1,38*!,i,-7,-1,10
COc1cc(N2CCC(O)CC2)ccc1Nc1cc(Nc2ccccc2S(=O)(=O)C(C)C)c2cc[nH]c2n1,·,·,-4,·,·
COC(=O)[C@]12C[C@H](CC(=O)NCc3ccc(OC)c(OC)c3)C(=O)N(Cc3ccccc3)C1=C[C@H](C1CCCC1)O[C@@H]2C,·,·,9,·,·
Cc1ccc2c(c1)sc[n+]2Cc1ccccc1,38*,i,-8,-3,-1
